Test results reported in ChEMBL document CHEMBL1121536, “C(14)-fluorinated prostaglandins: synthesis and biological evaluation of the methyl esters of (+)-14-fluoro-, (+)-15-epi-14-fluoro-, (+)-13(E)-14-fluror-, and (+)-13(E)-15-epi-14-fluoroprostaglandin F2 alpha” (1980).

Key:
[1] = system: Cricetinae gen. sp.; test: The compound was evaluated for the antifertility activity in hamster at 12.5 ug administered subcutaneously; assay type: functional, Cricetulus griseus
Procedure, shortened: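 Hamsters were dosed subcutaneously, daily, in groups of ten. The minimum effective dose was the lowest dose per hamster per day giving no pregnancies (no implants) in the group. Potency was derived by comparing each compound's minimum effective dose with that of natural PGF2α.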

[2] = system: Cricetinae gen. sp.; test: The compound was evaluated for the hamster uterine contraction in vitro on uterine strips
[3] = system: Gerbillinae; test: The compound was evaluated for the gerbil colon contraction in vitro on colon strips

Row | SMILES | relative potency (PGF2α = 1) [1] | relative potency (PGF2α = 1) [2] | relative potency (PGF2α = 1) [3]
1 | CCCCC[C@@H](O)/C(F)=C\[C@@H]1[C@@H](C/C=C\CCCC(=O)OC)[C@@H](O)C[C@H]1O | > 1 | 0.36 | 0.15
2 | CCCCC[C@@H](O)/C(F)=C/[C@@H]1[C@@H](C/C=C\CCCC(=O)OC)[C@@H](O)C[C@H]1O | 0.5 | 0.025 | 0.0034
3 | CCCCC[C@H](O)/C(F)=C/[C@@H]1[C@@H](C/C=C\CCCC(=O)OC)[C@@H](O)C[C@H]1O | < 0.5 | 0.263 | 0.023
4 | CCCCC[C@H](O)/C(F)=C\[C@@H]1[C@@H](C/C=C\CCCC(=O)OC)[C@@H](O)C[C@H]1O | < 0.1 | 0.0002 | 0.002
5 | CCCCC[C@H](O)/C=C/[C@@]1(F)[C@H](O)C[C@H](O)[C@@H]1C/C=C\CCCC(=O)OC | 12.5 | 0.28 | 0.001
6 | CCCCC[C@@H](O)/C=C/[C@@]1(F)[C@H](O)C[C@H](O)[C@@H]1C/C=C\CCCC(=O)OC | 1 | 0.022 | 0.011
